13 molecules from ChEMBL document CHEMBL1157578, “Design, synthesis, and biological evaluation of novel water-soluble triptolide derivatives: Antineoplastic activity against imatinib-resistant CML cells bearing T315I mutant Bcr-Abl” (Bioorg Med Chem, 2010) can be followed below.

The test system of series [1] is KBM5. Description: Cytotoxicity against human KBM5 cells harboring wild type Bcr-Abl at 0.001 to 17 uM after 72 hrs by MTS assay. The class given is functional, cell-based. An outline of the steps: (§1)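 KBM5 (wild-type p210 Bcr-Abl) or KBM5-T315I cells in IMDM + 10% heat-inactivated FCS. The T315I subline was kept in 1 µM imatinib, removed 2–3 days before assay. Cells incubated 72 h with increasing concentrations. Viability by MTS at 490 nm, as percent of control; IC50 from dose–response curves.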

The test system of series [2] is KBM5. Description: Cytotoxicity against imatinib-resistant human KBM5 cells harboring Bcr-Abl T315I mutant at 0.001 to 17 uM after 72 hrs by MTS assay. The class given is functional, cell-based. A digest of the protocol: as §1
Series [3] is described as follows: Cytotoxicity against imatinib-resistant human KBM5 cells harboring Bcr-Abl T315I mutant after 72 hrs by MTS assay. The class given is functional, cell-based. To be noted: KBM5, 72 h. An outline of the steps: as §1
A general note: Formazan colour is commonly taken as a measure of viable cells.

Series [4] is described as follows: Aqueous solubility in water. It counts as physicochemical. The settings on record: buffer.
Series [5] can be described thus: Cytotoxicity against human KBM5 cells harboring wild type Bcr-Abl after 72 hrs by MTS assay. The settings on record: KBM5, 72 h. The class given is functional, cell-based. An outline of the steps:
as §1

Series [6] can be described thus: Cytotoxicity against mouse 32D cells harboring wild type Bcr-Abl after 72 hrs by MTS assay. It counts as functional, cell-based. A digest of the protocol:
(§2)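 32D myeloid cells stably expressing wild-type or T315I Bcr-Abl, maintained in RPMI 1640 + 10% FBS. Treated with increasing concentrations for 72 h. Viability by MTS, optical density at 490 nm.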

The next series concerns MEF. Description: Cytotoxicity against MEF after 72 hrs by MTS assay. The class given is cell-based. The settings on record: Mus musculus. A digest of the protocol: (§3)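 MEF and NHFB fibroblasts cultured in DMEM + 10% FCS. Exposed to increasing concentrations for 72 h. Viability by MTS reagent, optical density at 490 nm.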
Series [7] can be described thus: Cytotoxicity against imatinib-resistant mouse 32D cells harboring Bcr-Abl T315I mutant after 72 hrs by MTS assay. The class given is functional, cell-based. An outline of the steps: as §2
Series [8] in a line: Cytotoxicity against NHFB after 72 hrs by MTS assay. On the set-up: species or system Homo sapiens. An outline of the steps:
as §3

Series [9] concerns KBM5. Description: Inhibition of RNA polymerase 2 in human KBM5 cells harboring wild type Bcr-Abl assessed as decrease in polymerase 2 phosphorylation after 18 hrs by Western blot analysis. It counts as cell-based. A digest of the protocol:
(§4)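 Cells exposed for 18 h at the indicated concentrations. Whole-cell lysates made in RIPA buffer with phosphatase and protease inhibitors. Western blot for Bcr-Abl (c-Abl C-19), phospho-c-Abl Y245, phospho-RNA polymerase II, PARP, and actin as loading control.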
(In general: In western blotting, separated proteins are transferred to a membrane and probed.)

Series [10] is described as follows: Downregulation of Bcr-Abl protein level in human KBM5 cells harboring Bcr-Abl T315I mutant after 18 hrs by Western blot analysis. The class given is functional, cell-based. A digest of the protocol: as §4
The subject of a further series is DU-145. Description: Inhibition of RNA polymerase 2 in human DU145 cells assessed as decrease in polymerase 2 phosphorylation at 50 to 100 nM after 18 hrs by Western blot analysis. The class given is cell-based.
A further series has as its system HCT-116. Description: Inhibition of RNA polymerase 2 in human HCT116 cells assessed as decrease in polymerase 2 phosphorylation at 50 to 100 nM after 18 hrs by Western blot analysis. It counts as cell-based.
Series [11] in a line: Downregulation of Bcr-Abl protein level in mouse 32D cells harboring Bcr-Abl T315I mutant after 18 hrs by Western blot analysis. The class given is functional, cell-based. A digest of the protocol: as §4
The nature of series [12]: Downregulation of Bcr-Abl protein level in human KBM5 cells harboring wild type Bcr-Abl after 18 hrs by Western blot analysis. The class given is functional, cell-based. A digest of the protocol:
as §4

The subject of series [13] is KBM5. Description: Induction of apoptosis in human KBM5 cells harboring Bcr-Abl T315I mutant assessed as PARP cleavage at 50 to 100 uM after 18 hrs by Western blot analysis. It counts as functional, cell-based.
A further series has as its system HeLa. Description: Inhibition of RNA polymerase 2 in human HeLa cells assessed as decrease in polymerase 2 phosphorylation at 50 to 100 nM after 18 hrs by Western blot analysis. It counts as cell-based.
Series [14] can be described thus: Downregulation of Bcr-Abl mRNA level in human KBM5 cells harboring wild type Bcr-Abl at 50 to 100 nM after 18 hrs by semi-quantitative RT-PCR analysis. It counts as functional, cell-based. A digest of the protocol:
(§5)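 KBM5 and KBM5-T315I cells exposed to 50 or 100 nM, or control medium, for 18 h. Bcr-Abl and GAPDH mRNA measured by semi-quantitative RT-PCR; products run on 1% agarose and stained with ethidium bromide.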

A short description of series [15]: Downregulation of Bcr-Abl protein level in mouse 32D cells harboring wild type Bcr-Abl after 18 hrs by Western blot analysis. It counts as functional, cell-based. An outline of the steps:
as §4

The subject of series [16] is KBM5. Description: Inhibition of RNA polymerase 2 in human KBM5 cells harboring Bcr-Abl T315I mutant assessed as decrease in polymerase 2 phosphorylation after 18 hrs by Western blot analysis. The class given is cell-based. An outline of the steps:
as §4

Series [17] is described as follows: Downregulation of Bcr-Abl mRNA level in human KBM5 cells harboring Bcr-Abl T315I mutant at 50 to 100 nM after 18 hrs by semi-quantitative RT-PCR analysis. The class given is functional, cell-based. An outline of the steps:
as §5

Series [18] deals with KBM5. Description: Induction of apoptosis in human KBM5 cells harboring wild type Bcr-Abl assessed as PARP cleavage at 50 to 100 uM after 18 hrs by Western blot analysis. It counts as functional, cell-based.

The structures appear in SMILES notation. pIC50: −log10 of the molar value. Active and inactive are the calls of the source. The rule behind the calls is not given here.

Regarding `CC(C)[C@]12O[C@H]1[C@@H]1O[C@@]13[C@H]1CCC4=C(COC4=O)[C@@H]1C[C@@H]1O[C@@]13[C@@H]2OC(=O)CN1CCNCC1`, the result with KBM5 [1] and with KBM5 [2] was Active. Further, the pIC50 (in general, the IC50 on a negative log10 scale, so that one unit is a factor of ten) in series [3] was 6.26; in series [5] it was 6.30. For the same molecule, the solubility entry in [4] is recorded as “Soluble”.

Turning to `CC(C)[C@]12O[C@H]1[C@@H]1O[C@]13[C@]1(O[C@H]1C[C@H]1C4=C(CC[C@@]13C)C(=O)OC4)[C@@H]2O` [TRIPTOLIDE], the result with KBM5 [1] and with KBM5 [2] was Active. The negative logarithm of the IC50 (pIC50) in series [6] was 7.49; in the series with MEF, 5.04; in series [3], 8.08; in [7], 7.47; in series [8] it was 5.06; in series [5] it was 7.99. For the same molecule, in series [4], the solubility result is on record as “Insoluble”.

Take `COC(=O)[C@H](C)NCC(=O)O[C@@H]1[C@@]2(C(C)C)O[C@H]2[C@@H]2O[C@@]23[C@H]2CCC4=C(COC4=O)[C@@H]2C[C@@H]2O[C@]213`: the result in the series with KBM5 [1] and with KBM5 [2] was Active. The pIC50 was 7.85 in series [3] and 7.73 in series [5]. Further, in [4], the solubility result is reported as “Soluble”.

As to `CC(C)[C@]12O[C@H]1[C@@H]1O[C@@]13[C@H]1CCC4=C(COC4=O)[C@@H]1C[C@@H]1O[C@@]13[C@@H]2OC(=O)CNc1nccc(-c2cccnc2)n1`, the result in the series with KBM5 [1] and in the series with KBM5 [2] was Active. Also, the results for the pIC50 in series [3] and in [5] were 6.67 and 6.53, respectively. The solubility entry in series [4] is “Soluble”.

On to `CCCCCCCCCCCCNCC(=O)O[C@@H]1[C@@]2(C(C)C)O[C@H]2[C@@H]2O[C@@]23[C@H]2CCC4=C(COC4=O)[C@@H]2C[C@@H]2O[C@]213`, for which the outcome in the series with KBM5 [1] and with KBM5 [2] was inactive. In addition, the pIC50 is 5.98 in [3] and 5.27 in series [5].

`CC(C)[C@]12O[C@H]1[C@@H]1O[C@@]13[C@H]1CCC4=C(COC4=O)[C@@H]1C[C@@H]1O[C@@]13[C@@H]2OC(=O)CNc1ccc(Cl)cc1`: the result in the series with KBM5 [1] and with KBM5 [2] was inactive. In addition, the pIC50 in series [3] is 6.13; in [5] it was 5.30.

As for `CC(C)[C@]12O[C@H]1[C@@H]1O[C@@]13[C@H]1CCC4=C(COC4=O)[C@@H]1C[C@@H]1O[C@@]13[C@@H]2OC(=O)CN(CCO)CCO`, the result with KBM5 [1] and in the series on KBM5 [2] was inactive. The pIC50 is 5.81 in [3] and 5.55 in [5].

Turning to `CC(C)[C@]12O[C@H]1[C@@H]1O[C@@]13[C@H]1CCC4=C(COC4=O)[C@@H]1C[C@@H]1O[C@@]13[C@@H]2OC(=O)CNCCN`, the result with KBM5 [1] and in the series with KBM5 [2] was Active. Moreover, the pIC50 in series [3] was 6.02; in series [5], 6.11. Moreover, in [4], the solubility entry is recorded as “Soluble”.

As for `CC(C)[C@]12O[C@H]1[C@@H]1O[C@@]13[C@H]1CCC4=C(COC4=O)[C@@H]1C[C@@H]1O[C@@]13[C@@H]2OC(=O)CN`, the pIC50 in [6] was 7.30; with MEF it was 4.95; in series [3], 7.93; in series [7] it was 7.36; in series [8], 4.94; in series [5], 7.72.

For `CCN(CC)CC(=O)O[C@@H]1[C@@]2(C(C)C)O[C@H]2[C@@H]2O[C@@]23[C@H]2CCC4=C(COC4=O)[C@@H]2C[C@@H]2O[C@]213`, the outcome with KBM5 [1] and with KBM5 [2] was Active. Moreover, the solubility entry in series [4] is “Soluble”. In addition, in series [5], the pIC50 is 7.11.

Consider `CC(C)[C@]12O[C@H]1[C@@H]1O[C@@]13[C@H]1CCC4=C(COC4=O)[C@@H]1C[C@@H]1O[C@@]13[C@@H]2OC(=O)CCl`, for which the result in the series with KBM5 [1] and in the series on KBM5 [2] was Active.

In the case of `CC(C)[C@]12O[C@H]1[C@@H]1O[C@@]13[C@H]1CCC4=C(COC4=O)[C@@H]1C[C@@H]1O[C@@]13[C@@H]2OC(=O)CNCCO`, the outcome (in the series on KBM5 [1]; in the series with KBM5 [2]; in the series on KBM5 [13]; in [14]; in [17]; in the series with KBM5 [18]) was Active. The inhibition result in the series with KBM5 [9] and in the series on KBM5 [16] was “Dose-dependent effect” each time. The Activity result in series [10], in series [11], in series [12] and in series [15] was “Dose-dependent effect” throughout. Besides, the inhibition entry in the series with DU-145, with HCT-116 and in the series with HeLa was “Active” in each case. For the same molecule, the pIC50 in series [6] was 7.21; in the series on MEF, 4.98; in [3], 7.71; in series [7], 7.13; in series [8] it was 5.00; in series [5] it was 7.74. In addition, in [4], the solubility entry was “Soluble”.

`CNCC(=O)O[C@@H]1[C@@]2(C(C)C)O[C@H]2[C@@H]2O[C@@]23[C@H]2CCC4=C(COC4=O)[C@@H]2C[C@@H]2O[C@]213`: the result in the series with KBM5 [1] and in the series with KBM5 [2] was Active. Further, the pIC50 is 6.51 in series [3] and 6.46 in [5]. Moreover, the solubility result in series [4] is given as “Soluble”.
